Activity calls are given as the source filed them. No cut-off for these calls is given here. A value given as a limit tells only on which side of the number the result lay.

By EC50 is commonly meant the concentration that produces a half-maximal response.

Data set [1] deals with Rattus norvegicus. The data set is described as follows: Cardiotoxicity in anesthetized Sprague-Dawley rat assessed as increase in heart rate at 3 mg/kg, iv measured for 30 mins relative to control. Conditions: in vivo, 0.5 h. It counts as toxicity, organism-based. The essentials: (§1)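 Male Sprague-Dawley rats (200-300 g) were anesthetized with sodium pentobarbital (50 mg/kg i.p. plus 25 mg/kg s.c.). The compound was injected via the cannulated left femoral vein once BP and HR were stable, and HR and MBP were recorded for 30 min. Results are the maximum % increase or decrease from baseline, as mean ± SEM. Where given, silodosin (0.01 mg/kg iv) preceded the compound.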

Data set [2] concerns Rattus norvegicus. The data set is described as follows: Cardiotoxicity in anesthetized Sprague-Dawley rat assessed as increase in mean blood pressure at 3 mg/kg, iv measured for 30 mins relative to control. The following applies: in vivo, 0.5 h. Format: toxicity, organism-based. A digest of the protocol: as §1
Data set [3] deals with Rattus norvegicus. As to the kind of experiment: Cardiotoxicity in anesthetized Sprague-Dawley rat assessed as decrease in mean blood pressure at 3 mg/kg, iv measured for 30 mins relative to control. Format: toxicity, organism-based. On the set-up: scale not given: the % may be the effect or the level left. Conditions: in vivo, 0.5 h. The essentials:
as §1

For data set [4], the target named is T1, Beta-3 adrenergic receptor (Homo sapiens, UniProt P13945). The data set is described as follows: Agonist activity at human recombinant beta3-adrenergic receptor expressed in CHO cells assessed as increase of cAMP level after 30 mins. It counts as functional, cell-based.
Target sequence in this assay (P13945 whole entry): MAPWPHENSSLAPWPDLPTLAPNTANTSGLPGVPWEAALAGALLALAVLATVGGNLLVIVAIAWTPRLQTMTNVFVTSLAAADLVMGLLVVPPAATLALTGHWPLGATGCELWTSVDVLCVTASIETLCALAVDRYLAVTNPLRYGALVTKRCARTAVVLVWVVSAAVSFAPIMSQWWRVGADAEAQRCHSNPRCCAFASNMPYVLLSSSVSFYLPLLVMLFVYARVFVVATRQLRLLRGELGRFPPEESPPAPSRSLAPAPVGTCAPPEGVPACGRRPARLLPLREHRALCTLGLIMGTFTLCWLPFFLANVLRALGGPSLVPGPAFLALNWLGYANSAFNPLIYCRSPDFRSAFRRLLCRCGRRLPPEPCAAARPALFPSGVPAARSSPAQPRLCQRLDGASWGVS
The target of data set [5] is T2, Alpha-1A adrenergic receptor (Homo sapiens, UniProt P35348).
T2 sequence (P35348 whole entry): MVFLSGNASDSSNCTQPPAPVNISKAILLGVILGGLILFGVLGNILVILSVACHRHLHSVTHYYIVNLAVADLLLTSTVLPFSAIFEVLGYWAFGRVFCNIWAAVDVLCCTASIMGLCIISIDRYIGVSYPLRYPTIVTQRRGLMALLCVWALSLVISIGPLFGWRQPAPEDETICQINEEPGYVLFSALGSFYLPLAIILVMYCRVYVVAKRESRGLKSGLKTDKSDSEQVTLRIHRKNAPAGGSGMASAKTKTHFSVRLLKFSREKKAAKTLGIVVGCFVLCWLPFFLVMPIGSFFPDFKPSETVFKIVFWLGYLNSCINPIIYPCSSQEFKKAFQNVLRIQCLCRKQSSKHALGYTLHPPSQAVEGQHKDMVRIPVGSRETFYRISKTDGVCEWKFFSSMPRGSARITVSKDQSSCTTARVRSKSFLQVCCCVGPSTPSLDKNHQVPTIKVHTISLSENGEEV
As to the kind of experiment: Agonist activity at human alpha1A-adrenergic receptor expressed in HEK293 cells assessed as calcium flux by fluorescence assay. It counts as functional, cell-based. For orientation: Calcium flux is commonly read through the fluorescence of an indicator in the cells.

Data set [6] deals with T1, Beta-3 adrenergic receptor. As to the kind of experiment: Intrinsic activity at human beta3-adrenergic receptor expressed in CHO cells assessed as increase of cAMP level after 30 mins relative to isoproterenol. It counts as functional, cell-based. A digest of the protocol:
(§2)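 Stably transfected CHO cells expressing human β1, β2 or β3 or marmoset β3 receptor were grown in Ham's F-12 with 10% FBS and geneticin, seeded at 2×10⁴ cells/well and grown about 20 h. Cells spent 15 min serum-free, then 30 min with compound in medium containing HEPES and isobutylmethylxanthine. Lysate cAMP was measured by kit. […] EC50 is the half-maximal concentration for each compound.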
Target sequence in this assay (P13945 whole entry, looked up): as the sequence (P13945 whole entry) above
Background: Changes in cAMP serve as a functional read-out for many G protein-coupled receptors.

Data set [7] has as its target T3, Alpha-1A adrenergic receptor (Homo sapiens) (UniProt P35348).
T3 sequence (whole entry): T2 sequence (P35348 whole entry)
The data set is described as follows: Intrinsic activity at human alpha1A-adrenergic receptor expressed in HEK293 cells assessed as calcium flux by fluorescence assay relative to norepinephrine. Format: functional, cell-based.

The species named for another data set is Homo sapiens. The data set is described as follows: Selectivity ratio of EC50 for human alpha1A-adrenergic receptor to EC50 for human beta3-adrenergic receptor.
Data set [8] addresses Beta-3 adrenergic receptor (Rattus norvegicus, UniProt P26255). As to the kind of experiment: Agonist activity at rat beta3-adrenergic receptor.
Data set [9] deals with Beta-3 adrenergic receptor (Rattus norvegicus) (UniProt P26255). As to the kind of experiment: Intrinsic activity at rat beta3-adrenergic receptor relative to isoproterenol.
Data set [10] in a line: Agonist activity at marmoset beta3-adrenergic receptor. The arrangement: species or system Callithrix jacchus. The essentials:
as §2

The species entered for data set [11] is Callithrix jacchus. The data set is described as follows: Agonist activity at marmoset beta3-adrenergic receptor relative to isoproterenol. A digest of the protocol:
as §2

For data set [12], the species on record is Callithrix jacchus. The data set is described as follows: Agonist activity at beta3-adrenergic receptor in isolated marmoset urinary bladder smooth muscle assessed as reduction of KCl-induced muscle contraction. Format: tissue-based. The essentials:
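Marmosets anesthetized with ketamine hydrochloride (15 mg/kg, i.m.) and exsanguinated. Bladder body strips (about 10-15 mm × 2-5 mm) were held in Krebs-Henseleit gassed with 95% O2/5% CO2 at 37 °C under 1 g resting tension and equilibrated over 30 min. Tension was recorded isometrically. After the top concentration, papaverine (final 10⁻⁴ mol/L) set each strip's maximum relaxation.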

Data set [13] deals with Beta-1 adrenergic receptor (Homo sapiens, UniProt P08588). The data set is described as follows: Agonist activity at human beta1-adrenergic receptor expressed in CHO cells assessed as increase of cAMP level after 30 mins. Format: functional, cell-based. The essentials: as §2
Data set [14] deals with Beta-2 adrenergic receptor (Homo sapiens, UniProt P07550). The data set is described as follows: Agonist activity at human beta2-adrenergic receptor expressed in CHO cells assessed as increase of cAMP level after 30 mins. Format: functional, cell-based. A digest of the protocol: as §2
Data set [15] relates to Rattus norvegicus. As to the kind of experiment: Cardiotoxicity in anesthetized Sprague-Dawley rat assessed as decrease in heart rate at 3 mg/kg, iv measured for 30 mins relative to control. Format: toxicity, organism-based. The arrangement: scale not given: the % may be the effect or the level left. The following applies: in vivo, 0.5 h. The essentials:
as §1

Chain of Beta-2 adrenergic receptor (P07550 whole entry): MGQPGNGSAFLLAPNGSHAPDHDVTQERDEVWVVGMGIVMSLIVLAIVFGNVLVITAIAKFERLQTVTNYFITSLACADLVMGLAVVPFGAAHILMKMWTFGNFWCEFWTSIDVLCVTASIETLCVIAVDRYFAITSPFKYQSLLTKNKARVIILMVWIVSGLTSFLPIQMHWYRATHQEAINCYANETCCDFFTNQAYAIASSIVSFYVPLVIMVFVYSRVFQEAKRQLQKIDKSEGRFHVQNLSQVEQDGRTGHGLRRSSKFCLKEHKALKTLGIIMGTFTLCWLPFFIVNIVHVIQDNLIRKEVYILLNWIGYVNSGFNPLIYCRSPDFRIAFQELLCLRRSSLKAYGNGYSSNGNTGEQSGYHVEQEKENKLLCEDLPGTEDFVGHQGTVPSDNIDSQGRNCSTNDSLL
Chain of Beta-1 adrenergic receptor (P08588 whole entry): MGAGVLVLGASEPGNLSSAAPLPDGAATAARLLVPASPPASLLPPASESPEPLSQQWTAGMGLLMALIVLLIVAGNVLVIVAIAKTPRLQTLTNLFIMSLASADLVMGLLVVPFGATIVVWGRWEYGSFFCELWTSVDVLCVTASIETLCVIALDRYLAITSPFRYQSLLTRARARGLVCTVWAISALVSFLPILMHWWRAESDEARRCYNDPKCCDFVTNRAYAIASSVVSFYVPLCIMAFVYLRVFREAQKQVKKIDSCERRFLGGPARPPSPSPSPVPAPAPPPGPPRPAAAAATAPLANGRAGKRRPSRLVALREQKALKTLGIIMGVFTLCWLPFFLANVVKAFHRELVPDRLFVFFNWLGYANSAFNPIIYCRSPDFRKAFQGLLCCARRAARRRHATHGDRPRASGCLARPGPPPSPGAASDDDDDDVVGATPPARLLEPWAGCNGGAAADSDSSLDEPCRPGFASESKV
Chain of Beta-3 adrenergic receptor (Rattus norvegicus) (P26255 whole entry): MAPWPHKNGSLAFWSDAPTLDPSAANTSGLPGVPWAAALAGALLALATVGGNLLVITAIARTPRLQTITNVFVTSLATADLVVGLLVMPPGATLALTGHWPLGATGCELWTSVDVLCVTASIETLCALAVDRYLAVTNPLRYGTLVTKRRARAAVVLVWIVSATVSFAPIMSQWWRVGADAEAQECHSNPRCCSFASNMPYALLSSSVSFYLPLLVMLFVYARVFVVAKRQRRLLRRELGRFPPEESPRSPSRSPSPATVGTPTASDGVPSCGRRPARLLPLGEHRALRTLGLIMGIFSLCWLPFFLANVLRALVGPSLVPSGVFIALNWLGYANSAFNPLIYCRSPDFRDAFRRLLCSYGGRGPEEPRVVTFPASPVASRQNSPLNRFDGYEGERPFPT
Chain of Beta-3 adrenergic receptor (Rattus norvegicus, UniProt P26255) (P26255 whole entry): as above

For the compound `Nc1nc(CC(=O)Nc2ccc(CCNC[C@H](O)c3ccccc3)cc2)cs1` [MIRABEGRON], the Activity with Rattus norvegicus [1] worked out at 10%; in the data set with Rattus norvegicus [2], 3.5%; in the data set with Rattus norvegicus [3] it was 38.3%.

In the case of `CS(=O)(=O)Nc1cccc([C@@H](O)CNCCOc2ccc3c(CO)n[nH]c3c2)c1`, the figures for the EC50 in data set [4] and in [5] were 111 nM and 33 nM, respectively.

In the case of `COc1n[nH]c2cc(OCCNC[C@H](O)c3cccc(NS(C)(=O)=O)c3)ccc12`, the results for the EC50 in data set [4] and in data set [5] were 40 nM and 252 nM, respectively. Besides, the results for the Intrinsic activity in data set [6] and in data set [7] were 70% and 60%, respectively. Further, the Ratio EC50 in the data set filed under Homo sapiens worked out at 6.3.

For the compound `CS(=O)(=O)Nc1cccc([C@@H](O)CNCCOc2ccc3c(C(F)(F)F)n[nH]c3c2)c1`, the EC50 worked out at 64 nM in data set [4] and 812 nM in [5]. For the same compound, the Intrinsic activity in data set [6] was found to be 86%; in [7], 31%. Besides, the Ratio EC50 in the data set listed under Homo sapiens came out at 13.

`CS(=O)(=O)Nc1cccc([C@@H](O)CNCCOc2ccc3c(Cl)n[nH]c3c2)c1`: the values for the EC50 in data set [4] and in [5] were 43 nM and 61 nM, respectively. Besides, the Intrinsic activity is 89% in data set [6] and 91% in data set [7]. In addition, the Ratio EC50 in the data set filed under Homo sapiens is 1.4.

For `CS(=O)(=O)Nc1cccc([C@@H](O)CNCCOc2ccc3c(-c4ccccc4)n[nH]c3c2)c1`, the EC50 in data set [4] and in data set [5] was above 10000 nM each time. The Intrinsic activity in data set [6] worked out at 29%; in data set [7], 6%.

Take `CC(C)c1n[nH]c2cc(OCCNC[C@H](O)c3cccc(NS(C)(=O)=O)c3)ccc12`: the EC50 in data set [8] was 535 nM; in data set [10], 15 nM; in [4], 13 nM; in [13], above 10000 nM; in data set [14] it was above 10000 nM; in [5], above 10000 nM. For the same compound, the Intrinsic activity in data set [9] amounted to 95%; in the data set listed under Callithrix jacchus [11], 75%; in data set [6] it was 69%; in data set [7], 9.1%. Besides, the outcome in the data set listed under Callithrix jacchus [12] was Active. Further, the Ratio EC50 in the data set filed under Homo sapiens is above 769. Further, the Activity is given as 3.3% in the data set with Rattus norvegicus [1], 1.8% in the data set with Rattus norvegicus [15], 4.7% in the data set with Rattus norvegicus [2] and 7.6% in the data set on Rattus norvegicus [3].

Regarding `CCOc1n[nH]c2cc(OCCNC[C@H](O)c3cccc(NS(C)(=O)=O)c3)ccc12`, the values for the EC50 in [4] and in [5] were 71 nM and 277 nM, respectively. Moreover, the Intrinsic activity was found to be 69% in [6] and 59% in data set [7]. Moreover, in the data set filed under Homo sapiens, the Ratio EC50 worked out at 3.9.

Consider `CCc1n[nH]c2cc(OCCNC[C@H](O)c3cccc(NS(C)(=O)=O)c3)ccc12`, for which the EC50 in [4] was 14 nM; in data set [13] it was above 10000 nM; in data set [14] it was above 10000 nM. Moreover, the values for the Intrinsic activity in data set [6] and in data set [7] were 78% and 31%, respectively. Besides, the Ratio EC50 in the data set filed under Homo sapiens worked out at 61. Besides, the Activity was 9.6% in the data set on Rattus norvegicus [1], 1.6% in the data set on Rattus norvegicus [15], 3.1% with Rattus norvegicus [2] and 10.8% in the data set on Rattus norvegicus [3].

`CC(C)(C)c1n[nH]c2cc(OCCNC[C@H](O)c3cccc(NS(C)(=O)=O)c3)ccc12`: the EC50 in data set [4] was 338 nM; in [5], above 10000 nM. For the same compound, the Intrinsic activity in [6] was 62%; in [7] it was 19%. Besides, the Ratio EC50 in the data set listed under Homo sapiens is above 30.

Regarding `CS(=O)(=O)Nc1cccc([C@@H](O)CNCCOc2ccc3c(C4CC4)n[nH]c3c2)c1`, the EC50 in [4] was 17 nM; in data set [13], above 10000 nM; in [14], above 10000 nM; in data set [5], 1550 nM. The Intrinsic activity in data set [6] was 72%; in [7], 19%. The Ratio EC50 in the data set filed under Homo sapiens was determined as 91. Further, the Activity worked out at 5.7% with Rattus norvegicus [1], 3.3% with Rattus norvegicus [15], 2.7% with Rattus norvegicus [2] and 11% in the data set on Rattus norvegicus [3].

As to `CS(=O)(=O)Nc1cccc([C@@H](O)CNCCOc2ccc3c(C4CCC4)n[nH]c3c2)c1`, the concentration giving a half-maximal response (EC50) in data set [4] is 66 nM; in data set [5] it was above 10000 nM. Further, the Intrinsic activity worked out at 68% in data set [6] and 4% in data set [7]. In addition, the Ratio EC50 in the data set filed under Homo sapiens was above 151.

The record behind these values is ChEMBL document CHEMBL3600378 (J Med Chem, 2015).
